Measured values: ChEMBL document CHEMBL4513216, “Probing the Open Global Health Chemical Diversity Library for Multistage-Active Starting Points for Next-Generation Antimalarials” (ACS Infect Dis, 2020)

Assay: Toxicity liver stage against HepG2, at 10uM
Assay type: cell-based
Set-up: test concentration 10 uM, cell line HepG2-A16-CD81EGFP
Settings: human, HepG2-A16-CD81EGFP cells; read-out: INHIBITION
Summary of the method: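 Uninfected HepG2-A16-CD81EGFP cells, 3 × 10^3 per well, 1536-well, plated on prespotted compound at 10 μM final, parasite-free screening media added to match infected plates; puromycin 10 μM positive, DMSO 0.5% negative; run in parallel with 48 h PbLuc assay at 37 °C, 5% CO2; viability by CellTiter-Glo luminescence, normalized to controls.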

Structure (SMILES)	cytotoxicity at 10 µM [%]
O=C(c1sccc1Br)N(Cc1cccnc1)C1CC1	-4.07
COCC(=O)N(Cc1cccc(C)c1)Cc1ccccc1OC	-51.4
O=C(NC1CC1)c1ccnc(-c2cc(NCCO)nc3[nH]ccc23)c1	5.61
CC(C)c1nnc2n1CCN(C(=O)c1cccc(S(C)(=O)=O)c1)C2	-28.4
CC1CCCCN1C(=O)c1ccc2c(c1)OCCCO2 (stereo unspecified)	9.62
CC(=O)N1CCC(N2CCOC[C@H]2c2nc(-c3ccncc3)c[nH]2)CC1	1.58
Cc1ccc(CN2CCCC23Cc2ccccc2CNC3=O)cc1 (stereo unspecified)	8.82
Cc1cc2cccc(NC(=O)N3CCC(N4CCSCC4)CC3)c2o1	-3.25
COc1ccc(CNC(C)c2cnc3cc(C)nn3c2C)cc1 (stereo unspecified)	-4.86
CCn1cc(Br)c(C(=O)NCc2cnn(C)c2)n1	-11.9
O=C(c1ccc[nH]1)N1CCc2nnc(Cn3cccn3)n2CC1	5.62
CCCOc1cccc(-c2nc3c([nH]2)CCNC3)c1	-3.38
CCNC(=O)C1(Cc2cc(-c3ccc(C)cc3)no2)CCCN(C)C1 (stereo unspecified)	7.9
CCN1CC(=O)NCC12CCN(C(=O)c1ccno1)C2 (stereo unspecified)	-2.75
O=C([C@H]1CN(Cc2ccncc2)C[C@H]2OCC[C@@H]12)N1CCCCO1	9.01
Cc1ccc(S(=O)(=O)NCC(O)c2ccoc2)s1 (stereo unspecified)	-8.18
Nc1cc(CCC2CN(Cc3cccc(C(=O)O)c3)CCO2)ccn1 (stereo unspecified)	-1.17
COc1cccn(CC(=O)N2CCCC3(CCCO3)CC2)c1=O (stereo unspecified)	0.955
O=C(C1COc2ccccc2O1)N1Cc2cnn(CCO)c2C1 (stereo unspecified)	-3.12
CCOCC1CN(C(=O)c2cccs2)Cc2cnn(CC3CC3)c21 (stereo unspecified)	-1
Cn1nnn(-c2ccc(NS(=O)(=O)c3ccc(Br)cc3)cc2)c1=O	-2.77
Fc1ccc(-c2cnc(CN3CCn4c(nnc4C4CC4)C3)o2)cc1	-13.4
COCCNC(=O)Nc1ccc(-n2cncn2)c(C(F)(F)F)c1	-5.92

Structure (SMILES)	cytotoxicity at 10 µM [%]
Cc1ncc(C(=O)NCCNc2ncccc2C#N)s1	-8.18
COCC1CN(Cc2ccc(OC)cc2)Cc2nnn(CC3CC3)c21 (stereo unspecified)	-2.47
CCc1noc(CN(CCS(C)(=O)=O)C(C)(C)C)n1	-0.718
CC(=O)c1ccc(C(=O)N2C[C@H]3CC[C@@H](C2)N(Cc2ccccc2)C3)s1	-13.3
CCOc1cc(Cl)ccc1CNC(=O)c1ccc(=O)n(C)c1	-4.01
COCCN(Cc1ccsc1)C(=O)c1c(C)cc(C)[nH]c1=O	-2.42
Cc1ccc(N2CCCC(NCc3cnc(C)s3)C2)nn1 (stereo unspecified)	-0.755
O=C1NCCCCC1Sc1nnc(-c2cccnc2)n1C1CC1 (stereo unspecified)	-3.86
O=C(CCc1nnc2ccccn2c1=O)NCc1ccco1	-7.51
CC(C)N(C)C(=O)C1CSCN1S(=O)(=O)c1ccccc1F (stereo unspecified)	8.65
C1CC(NCc2nc(C3CC3)no2)CN(Cc2noc(C3CC3)n2)C1 (stereo unspecified)	-8.65
O=C(Cc1ccc2c(c1)CCCC2)NCCc1ccccn1	1.9
CNc1ncc(CN(C)C2CCN(C(C)C)CC2)cn1	-3.14
CCN(C(=O)Nc1cc(C)on1)C(C)c1cccc(O)c1 (stereo unspecified)	2.52
O=C(Nc1ccccc1)C1CN(Cc2ccsc2)CC12CCOCC2 (stereo unspecified)	6.58
COCCN(C)C[C@@H]1CN(c2nc(C)cc(C)n2)C[C@@H]1CO	-10.3
NC(=O)CN1CCc2c(Br)ccc(F)c2C1	0.892
CC(=O)N1CCCN(C(=O)c2ccc(Sc3ccccn3)cc2)CC1	10.9
O=C(c1cnco1)N1CCCC(Cc2nccs2)C1 (stereo unspecified)	4.84
O=C(c1[nH]nc(C2CC2)c1Cl)N1CCN(S(=O)(=O)c2ccccc2)CC1	16
CCCc1nnc(NC(=O)NC2CCOc3ccccc32)s1 (stereo unspecified)	3.72
COc1ccccc1CNC(=O)CNCCn1cc(C)cn1	-1.9
Cc1noc(C2CCCN(C(=O)c3scnc3Cl)C2)n1 (stereo unspecified)	17.2
